Here are results for 3 substances from PMC6076386 (Biochemistry, 2017).

One assay deals with thrombin ABE I. To be noted: cited from earlier work.
Assay [1] deals with thrombin ABE I region 65–84. To be noted: cited from earlier work.
For assay [2], the target named is Wild Type PPACK-IIa (human plasma thrombin), ABE I (Homo sapiens, UniProt P00734). Briefly: 2D 1H-15N HSQC NMR titration, wild-type PPACK-thrombin. The class given is binding. To be noted: native PAR3 sequence, 15N-D54 and 15N-F47, PPACK-IIa; pH 6.5, 25 °C. A digest of the protocol:
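Human plasma thrombin blocked with PPACK (4:1 inhibitor:enzyme, 37 °C, 30 min), buffer-exchanged into 25 mM H₃PO₄, 150 mM NaCl, 0.2 mM EDTA, 10% D₂O, pH 6.5, 25 °C. ¹⁵N-labeled PAR3(44–56) held at 50 μM while thrombin (starting 210 μM) was serially diluted, spanning 4:1 to 0.1:1 ratios. Chemical-shift changes were fitted with a ligand-normalized quadratic for K_D. At least triplicate; Monte-Carlo errors assumed 10% dilution error.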

In the next assay the target is PAR3 (Homo sapiens) (UniProt O00254). Briefly: fluorescence titration. To be noted: cited from earlier work.

Entries after “also recorded” stand apart in the source; their conditions may differ.

Turning to “PAR3 (^44Q N T ^15F E E F P L S ^15D I E[56]) [PAR3 (44–56)]”, in the assay on thrombin ABE I, the “binding by X-ray crystallography” value is listed as “confirmed to bind in a specific manner to thrombin ABE I”. In addition, in assay [1], the HDX-MS binding region result was “both bind to the thrombin ABE I region 65–84”. For the same substance, the “binding affinity by 15N-HSQC NMR titration” value in assay [2] is listed as “binding affinities could not be determined; also recorded: bound too tightly to thrombin”.
Regarding Thrombin (from UniProt P00734), in the assay with PAR3 (Homo sapiens), the Kd is 2000 nM.
On to hirudin [reference compound], for which the HDX-MS binding region result in assay [1] is recorded as “both bind to the thrombin ABE I region 65–84”.

Usually Kd stands for the constant that tells how readily two partners part at equilibrium.
